Screening data from PubChem BioAssay.
Sampled rows, rich in hits. Any-hit rate of the full collection: about 4.6%.
CHO parental Ca – signal in parental CHO cells, OX1R antagonist counter-screen | parental CHO-K1, ATP-induced calcium, Fluo-8 fluorescence | inhibition, % at 5.6 µM | hit rate 0.63% among 330,000 | AID 463079;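 active = inhibition above that plate's mean sample inhibition plus 3 SD, cut at about 26% in these data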
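Measured by: calcium-sensitive Fluo-8 fluorescence / Test system: CHO parental line / Controls: ATP-challenged DMSO wells low, unchallenged DMSO wells high / Measure: % inhibition / Compound: single nominal dose of 5.6 µM per compound / Replicates: single well per compound, no replicates / Reagent: ATP as calcium-mobilizing challenge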
OX1R antag-1 – blocks the human orexin 1 receptor. O43613. CHO/OX1R cells, Fluo-8 calcium fluorescence, orexin A. inhibition, % at 5 µM. hit rate 0.43% among 330,000. AID 434989;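 active = inhibition above its plate's threshold, mean inhibition of all tested compounds on the plate plus 3 SD, cut at about 37% in these data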
OX1R antag-2 – antagonists of human orexin 1 receptor (OX1R); OX1R-expressing cells, FRET antagonist read-out; O43613; hit rate 1.8% among 330,000; AID 485270; inhibition, % at 6.6 µM; in the data active = inhibition mostly above about 38%, no sharp cut-off; inactive = mostly below about 40%
TAAR1 ag – agonists of human TAAR1. hit rate 0.99% among 360,000. CHO RD-HGA16 TAAR1, Fluo-8 calcium fluorescence; vehicle wells 0%, saturating PEA agonist 100%. activation, % at 3 µM. Q96RJ0;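 active = activation above the mean activation of all test compounds in the run plus 3 SD, cut at about 38% in these data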
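Assay system – CHO-derived RD-HGA16 cells with stable Gα16 and human TAAR1 · Compound dosing – one-point dosing at 3 µM (nominal) · Incubation – 17-24 h seeding, 75 min 37 °C dye, 30 min RT · Measured by – kinetic Fluo-8 calcium fluorescence · Control set – DMSO vehicle as 0%, PEA at EC100 as 100% · Repeats – single well for each compound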
GPR7 antagonist – blocks human GPR7 receptor signaling. P48145. GPR7-expressing cells, fluorescence antagonist assay. inhibition, % at 4.4 µM. hit rate 1.1% among 290,000. AID 1861; in the data active = inhibition above about 16%, passing the limit was not always enough;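 also: cells stimulated with the agonist NPW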
Target sequence (P48145 whole entry, looked up): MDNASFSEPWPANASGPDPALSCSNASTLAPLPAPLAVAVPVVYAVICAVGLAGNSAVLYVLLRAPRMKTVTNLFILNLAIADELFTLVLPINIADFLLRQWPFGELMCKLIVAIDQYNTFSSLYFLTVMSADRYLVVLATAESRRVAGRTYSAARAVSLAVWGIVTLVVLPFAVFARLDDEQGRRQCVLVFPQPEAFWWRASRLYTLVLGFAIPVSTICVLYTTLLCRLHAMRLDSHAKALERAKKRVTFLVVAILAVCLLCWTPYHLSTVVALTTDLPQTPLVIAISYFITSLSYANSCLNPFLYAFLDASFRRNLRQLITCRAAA
TAAR1 antag – antagonists of human TAAR1; Q96RJ0; CHO RD-HGA16 TAAR1, Fluo-8 calcium fluorescence, antagonist; inhibition, % at 3 µM; hit rate 1.5% among 360,000; AID 624466;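 active = inhibition above a per-plate cutoff, the mean inhibition of test compounds on that plate plus 3 SD, cut at about 49% in these data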
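Test system: RD-HGA16 CHO cells with stable hTAAR1 and Gα16 / Probe or stimulus: EC80 β-phenethylamine stimulus / Times: seeding 17-24 h prior, 75-min 37 °C, 30-min RT dye loading / Detection: Fluo-8 calcium-sensitive fluorescence / Read-out basis: % inhibition scaled between DMSO and EC80 PEA controls / Repeats: singlicate, one well per test compound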
Numbers stand for hits; – = inactive; · = not tested or not shown.

SMILES | CHO parental Ca | OX1R antag-1 | OX1R antag-2 | TAAR1 ag | GPR7 antagonist | TAAR1 antag
C[C@H]1CN([C@@H](C)CO)C(=O)CCCn2cc(nn2)CO[C@@H]1CN(C)S(=O)(=O)c1cccc(F)c1 | · | · | · | – | · | –
FC(F)Sc1ccc(NC(=S)N2CCN(c3ccccn3)CC2)cc1 | · | · | · | – | – | –
COc1cc(C(=O)Nc2scc(-c3ccc(Br)cc3)c2C(=O)O)cc(OC)c1OC | – | – | 54.2 | – | – | –
CC(CCCN1CCCC1)Nc1ccnc2cc(Cl)ccc12 (centres undefined) | · | · | · | – | · | –
O=C(c1ccc(COc2ccccc2)o1)N1CCN(S(=O)(=O)c2ccccc2Cl)CC1 | – | – | – | – | · | 51
CCCCn1c(N)c(N(CCC(C)C)C(=O)C2=NN(c3cc(C)ccc3C)C(=O)CC2)c(=O)[nH]c1=O | – | – | – | – | · | –
CC(NC(=O)Nc1ccc([N+](=O)[O-])cc1)C(c1cccs1)N1CCCC1 (centres undefined) | – | – | – | 48 | – | –
O=C(O)c1cccc(-n2cccc2/C=C/[N+](=O)[O-])c1 | – | – | – | – | – | –
O=C(Cc1ccc([N+](=O)[O-])cc1)N1CCN=C1SCc1ccccc1 | – | – | – | – | – | –
CCN(CC)C(=O)c1oc2ccc(S(=O)(=O)N3CC(C)CC(C)C3)cc2c1C (centres undefined) | 41.0 | – | – | – | – | –
Nc1cc2c(cc1[N+](=O)[O-])OCCO2 | – | – | 49 | – | – | –
O=C(CNC(=O)c1ccccc1Cl)NCCc1cccs1 | – | – | – | 39.9 | · | –
COc1cccc(NC(=O)Nc2cccn(Cc3ccc(C)cc3)c2=O)c1 | – | – | – | – | – | –
Cc1cc(NC(=O)COC(=O)C2=NN(c3ccccc3)C(=O)CC2)c([N+](=O)[O-])cc1C | – | – | – | – | · | –
CCOC(=O)[C@@H]1[C@H]2COc3cc(OC)ccc3[C@H]2N2C(=O)N(c3ccc(C(F)(F)F)cc3)C(=O)[C@]12C | 49.6 | – | – | – | · | –
COc1ccc(C)cc1NC(=O)CCNS(=O)(=O)c1cccc2nonc12 | – | – | 71 | – | – | –
CC(=O)c1sc(N/N=C\c2ccccc2O)nc1C | – | – | 51 | 42 | – | –
COC(=O)c1ccccc1S(=O)(=O)N(CCCO)Cc1cc2c(C)ccc(C)c2[nH]c1=O | – | – | 46 | – | – | –
CC(/C=C1\N=C(SCc2ccccc2)SC1=O)=C\c1ccccc1 | – | – | – | – | – | –
Cc1ccc(NC(=O)Cn2nc(C)c3ccccc3c2=O)cc1F | – | – | – | – | 18.6 | –
COc1ccc(CNC(=O)[C@]2(C)CCC[C@@]3(C)C4CC[C@@]5(C)C[C@]4(CCC32)CC5=O)cc1 (some centres undefined) | – | – | – | – | · | 49
CCC/C=N/NC(=O)C1COc2ccccc2O1 (centres undefined) | – | – | – | – | – | –
C/C(CC(=O)Nc1cccc2c1CCCC2)=N\NC(=O)c1cccc2ccccc12 | – | – | – | – | – | –
N#C/C(=C/c1ccc(Sc2nc3ccccc3[nH]2)o1)c1cccc(Br)c1 | – | – | 80 | – | – | –
C/C(=N\Nc1ccc([N+](=O)[O-])cc1[N+](=O)[O-])C(C)(C)C(C(=O)O)C(=O)O | – | – | 73.0 | – | – | –
SMILES | CHO parental Ca | OX1R antag-1 | OX1R antag-2 | TAAR1 ag | GPR7 antagonist | TAAR1 antag
Cc1nc2ccc(NS(=O)(=O)c3ccc(C)c(C)c3)cc2s1 | 55 | – | – | – | – | –
O=C(c1cccc(S(=O)(=O)N2CCCc3ccccc32)c1)N1CCN(c2ccccc2)CC1 | – | – | – | – | · | –
CCNC(=O)NC(=O)COC(=O)CCCSc1nc2ccccc2s1 | – | – | – | – | – | –
N#C/C(=N\Nc1cccc(C(F)(F)F)c1)C(=O)c1ccsc1 | – | – | 54.8 | – | – | –
Cc1cc(C)c(N=C2C(=O)Nc3ccccc32)c(C)c1 | – | – | 38 | – | – | –
CCOc1ccc(CN(C)C(=O)NNC(=O)c2ccc(C)cc2)cc1OC | – | – | – | – | – | –
O=C(NCc1ccco1)c1cc([N+](=O)[O-])ccc1N1CCCCC1 | – | – | – | – | – | –
COc1ccc(Cn2c(SCc3ccc(C)cc3)nc3cc(OC)c(OC)cc3c2=N)cc1Cl | – | – | – | 41 | – | –
O=[N+]([O-])c1ccc(NC2CCCCC2)nc1 | · | · | · | – | · | –
